Compound activity: PubChem BioAssay, several laboratories
The sample as a whole holds a higher share of hits than the screen did.
G6PDH counter: L. mesenteroides G6PDH inhibitors, counter-screen for G6PDH-coupled screening assays, biochemical, Leuconostoc mesenteroides enzyme. 200,000 tested, 0.12% active. inhibition, % at 5 µM. Purified L. mesenteroides G6PDH, diaphorase/resazurin coupled fluorescence, 45 min. glucose-6-phosphate dehydrogenase [Leuconostoc mesenteroides]. AID 1020, 2008
Diaph act CS: compounds boosting diaphorase resazurin reduction – biochemical, uHTS, resorufin fluorescence, counter-screen for diaphorase-coupled primary assays, primary screen. 190,000 tested, 0.005% active. activation factor at 20 µM. Diaphorase/resazurin coupled assay, 16 min; hits give high values; 1 = vehicle wells, 0 = NADH-free wells. AID 1229, 2008;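 active = diaphorase activity raised at least twofold by the compound at 20 µM; inactive = activation factor below 2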
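Test system: Clostridium kluyveri diaphorase, purified enzyme; input: enzyme 0.07 U/mL final; buffer or medium: 50 mM HEPES pH 7.4 with 4.542 mM MgCl2, 0.005% Tween 20; also added: 0.114 mM NADH and 0.1 mM resazurin, final amounts; schedule: 16 min enzyme reaction, ambient temperature; technique: fluorescence of resorufin, 544 nm excitation, 590 nm emission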
Diaphorase inh: diaphorase inhibitors and chemical oxidizers, primary screen, counter-screen for diaphorase-coupled primary assays, biochemical, uHTS, resorufin fluorescence | diaphorase resazurin-to-resorufin fluorescence, NADH, 16 min; bacterial (C. kluyveri) enzyme, not human | inhibition, % at 20 µM | 190,000 tested, 0.69% active | AID 1217, 2008;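 active = primary screen inhibition at 20 µM above a set limit, cut at about 50% in these data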
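System: Diaphorase enzyme from Clostridium kluyveri | Amount: Enzyme working solution with 0.14 U/mL diaphorase | Benchmarks: No-NADH positive control and DMSO neutral control | Signal: Fluorescence of resorufin formed from resazurin, Ex 544/Em 590 nm | Schedule: 16-min room-temperature incubation before reading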
DTT redox prof: compounds producing H2O2 with reducing agent – biochemical, NIH compound library profiling, artefact control for MLSCN library redox annotation, primary screen | DTT-dependent redox cycling H2O2, phenol red/HRP absorbance; 100% = 100 µM peroxide control, 0% = buffer | AID 878, 2007 | activation, % at 10 µM | 200,000 tested, 0.03% active;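 active = activation of at least 50% relative to the plate's high and low controls in the primary single-dose screen; inactive = activation below 50%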;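 also: compound incubated with DTT at 0.8 mM final as the reducing agent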
L major viab: Leishmania major promastigote growth inhibition, primary screen | Leishmania major promastigotes, resazurin fluorescence viability | AID 1063, 2008 | 200,000 tested, 9% active | inhibition, % at 10 µM;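 also: promastigotes grown with compound for 44 hours at 28 °C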
PfGluPho inh: PfG6PD enzyme inhibitors, primary screen, biochemical, fluorescence intensity, uHTS; AID 504690, 2011; glucose-6-phosphate dehydrogenase-6-phosphogluconolactonase (Plasmodium falciparum 3D7); inhibition, % at 20 µM; PfGluPho enzyme, NADPH resazurin-diaphorase fluorescence; 350,000 tested, 0.78% active;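 active = inhibition reaching at least a set limit at 20 µM in the primary screen, cut at about 59% in these data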
Large screens that a line does not name were inactive. Rule as the data show it, unless noted: active = inhibition above about 50%; inactive = the rest.

COc1cccc(-c2cccc(NC(=O)C3CCN(CC4CCOC4)CC3)c2)c1 (stereo not drawn)	none (no result: G6PDH counter, Diaph act CS, Diaphorase inh, DTT redox prof, L major viab)
COC(=O)c1cc(=O)nc2sc(-c3cccs3)nn12	none
O=C(Nc1ccc(N2CCOCC2)cc1N1CCOCC1)c1ccc(Cl)cc1	none (no result: G6PDH counter, Diaph act CS, Diaphorase inh, DTT redox prof, L major viab)
COCCNC(=O)/C(C#N)=C/C=C/c1ccccc1[N+](=O)[O-]	L major viab 81
O=C(Oc1ccccc1/C=C\C(=O)c1cc2ccccc2o1)c1ccccc1	L major viab 92
Cc1nnc(NC(=O)c2cccc(NC(=O)C(C)C)c2)s1	none
NC(=O)N/N=C/c1ccccc1OC(=O)c1cc2ccccc2oc1=O	none (no result: G6PDH counter, Diaph act CS, Diaphorase inh, DTT redox prof, L major viab)
COc1ccc(-c2csc(C3=C(O)CN(C(C)C)C3=N)n2)cc1OC	L major viab 72
Cn1/c(=N/N=C/c2ccc(N3CCOCC3)cc2)sc2ccccc21	none
C=CCNCCOCCOc1ccc(Cl)cc1C(C)(C)C	L major viab 99.5
Cc1csc(N(C(=O)CCNC(=O)c2ccc([N+](=O)[O-])cc2)c2ccccc2)n1	L major viab 63.6
Cc1ccc(C=Nc2ccccc2C(N)=O)o1	none
CCN(CC)S(=O)(=O)c1cccc(NC(=O)c2cncc(Br)c2)c1	L major viab 99
CC/C(=N\NC(=O)c1ccc(-c2ccccc2)cc1)C12CC3CC(CC(C3)C1)C2	L major viab 65
O=C(NCCN1CCOCC1)c1cc2cc([N+](=O)[O-])ccc2s1	L major viab 66
CC(=O)Nc1nnc(SCc2ccc(C(=O)Nc3ccccc3F)cc2)s1	none
c1ccc(-c2noc(CSc3nnc(Cc4cccs4)n3-c3ccccc3)n2)cc1	L major viab 65.1
O=C(N/N=C\c1ccc(-c2ccc([N+](=O)[O-])cc2)o1)C1COc2ccccc2O1 (stereo not drawn)	L major viab 96
CCOC(=O)C1(CCCc2ccccc2)CCN(Cc2cnn(C)c2)CC1	L major viab 76.7
Cc1cc(NC(=O)CN2C(=O)NC3(CCCCCC3)C2=O)ccc1Br	none (no result: G6PDH counter, Diaph act CS, Diaphorase inh, DTT redox prof, L major viab)
O=C(N/N=C\c1cc([N+](=O)[O-])ccc1N1CCOCC1)c1ccccn1	none
CCOc1cc(/C=C\c2nc(O)c([N+](=O)[O-])c(=O)[nH]2)ccc1OC(C)C	none (no result: G6PDH counter, Diaph act CS, Diaphorase inh, DTT redox prof, L major viab)
COc1ccc(C2c3ccc(O)cc3Oc3ncn4nc(-c5ccncc5)nc4c32)cc1OC (stereo not drawn)	none (no result: G6PDH counter, Diaph act CS, Diaphorase inh, DTT redox prof, L major viab)
COCCN(C(=O)COC(=O)c1ccc(Cl)nc1)c1c(N)n(Cc2ccccc2)c(=O)[nH]c1=O	none (no result: G6PDH counter, Diaph act CS, Diaphorase inh, DTT redox prof, L major viab)
COc1cccc(NC(=S)NNC(=O)C(C)n2nc(C)c([N+](=O)[O-])c2C)c1 (stereo not drawn)	none
O=S1(=O)CCC(n2nccc2-c2ccccc2)C1 (stereo not drawn)	none (no result: G6PDH counter, Diaph act CS, Diaphorase inh, DTT redox prof, L major viab)
Cc1ccc(S(=O)(=O)N2CCOCC2)cc1NC(=O)COC(=O)CNC(=O)c1ccc(Cl)cc1Cl	none (no result: G6PDH counter, Diaph act CS, Diaphorase inh, DTT redox prof, L major viab)
Cc1cccc(OCC2CCCN(Cc3nc(C4CC4)no3)C2)c1 (stereo not drawn)	L major viab 62.0
Oc1cc2c(cc1O)[C@@H](c1ccccc1)CNCC2	PfGluPho inh 69
O=C(Nc1ccc(Oc2nnc(-c3ccccc3)c3ccccc23)cc1)c1ccccc1	L major viab 77
O=C(N=C1SC2CS(=O)(=O)CC2N1c1cccc(Cl)c1Cl)C1CCCO1 (stereo not drawn)	none (no result: G6PDH counter, Diaph act CS, Diaphorase inh, DTT redox prof, L major viab)
COc1ccc(C(=O)CSc2nnc(C3CCCCC3)n2N)c(OC)c1	L major viab 53
COc1cc(C)c(C)cc1S(=O)(=O)N1CCCCC1c1cccnc1 (stereo not drawn)	L major viab 92
Cc1c(CNCCc2ccccc2Cl)c(C(=O)O)c(C)n1-c1ccccc1	none (no result: G6PDH counter, Diaph act CS, Diaphorase inh, DTT redox prof, L major viab)
Cc1cc(C)n(C(=O)c2ccc([N+](=O)[O-])cc2[N+](=O)[O-])n1	L major viab 99
Cc1c(N=Nc2ccc(O)cc2)c(=O)n(-c2ccccc2)n1C	none
C(C#CCN1CCOCC1)#CCN1CCOCC1	none (no result: G6PDH counter, Diaph act CS, Diaphorase inh, DTT redox prof, L major viab)
Cc1cc(C)n(CC(=O)NNC(=O)C2CC(=O)N(Cc3ccccc3Cl)C2)n1 (stereo not drawn)	none (no result: G6PDH counter, Diaph act CS, Diaphorase inh, DTT redox prof, L major viab)
O=C(COC(=O)c1c[nH]c2ccccc12)Nc1ccc([N+](=O)[O-])cc1	none (no result: G6PDH counter, Diaph act CS, Diaphorase inh, DTT redox prof, L major viab)
CCC(Sc1nc2ccc(N)cc2s1)C(=O)Nc1nccs1 (stereo not drawn)	L major viab 55
O=C(Cc1ccccc1F)Nc1nc(-c2cccnc2)cs1	L major viab 52
Cc1cc(Nc2cccc(Cl)c2)c2ccccc2n1	none (no result: G6PDH counter, Diaph act CS, Diaphorase inh, DTT redox prof, L major viab)
CCC(=O)c1cc(F)c(N2CCN(S(=O)(=O)c3ccc(C)cc3)CC2)cc1C	L major viab 69
O=C(Nc1ccc2c(c1)CCC2)c1ncoc1-c1ccccc1F	none (no result: G6PDH counter, Diaph act CS, Diaphorase inh, DTT redox prof, L major viab)
O=C(COc1ccc(Cl)cc1Cl)NCC(=O)N/N=C/c1c[nH]c2ccccc12	L major viab 69.8
CC1=NN(c2ccccc2)C(=O)/C1=C/c1cc2cc(C)ccc2nc1N1CCCCC1	L major viab 90 (no result: PfGluPho inh)
CCOC(=O)c1cc(-c2ccccc2)n(CCC(=O)O)c1C	none
Nc1c(S(=O)(=O)c2ccccc2)c2nc3ccccc3nc2n1/N=C/c1ccco1	none
O=c1cc(CN2CCN(c3cccc(Cl)c3)CC2)c2cc(O)c(-c3ccccc3)cc2o1	none
Cc1cc2nc3c(=O)n(C4CCCCC4)c(=O)[nH]c3nc2cc1N	Diaphorase inh 60
Cc1cc(C(=O)NC(=S)Nc2cccc(NC(=O)C(C)C)c2)ccc1[N+](=O)[O-]	L major viab 82
Cc1cc(S(=O)(=O)NCC(C)C)ccc1OCC(=O)NCC1CCCO1 (stereo not drawn)	L major viab 59.5
COc1ccc(NS(=O)(=O)c2cccc(C(=O)N/N=C(\C)c3ccncc3)c2)cc1	L major viab 58.6 (no result: DTT redox prof)
CCNc1nc(NCC)n2c(SC(C(=O)Nc3cc(C)ccc3C)c3ccccc3)nnc2n1 (stereo not drawn)	none
CCCCCCCOc1ccc(OC(=O)c2ccncc2)cc1	none
CC(=O)Nc1ccc(NC(=O)Cc2ccc(S(=O)(=O)N3CCCCC3)cc2)cc1	none (no result: G6PDH counter, Diaph act CS, Diaphorase inh, DTT redox prof, L major viab)
COc1ccc(C(=O)NC(=S)Nc2ccc(CN3CCOCC3)cc2)cc1Br	none (no result: G6PDH counter, Diaph act CS, Diaphorase inh, DTT redox prof, L major viab)
O=C(Cc1ccc(Cl)c(Cl)c1)N1CCOCC1	none (no result: G6PDH counter, Diaph act CS, Diaphorase inh, DTT redox prof, L major viab)
CCN(CC)CCCNC(=O)c1cc2c(Cl)nc3ccccc3c2s1	L major viab 98.2
COc1ccc(/C(C)=N/NC(=O)Cn2nc([N+](=O)[O-])cc2C)cc1	none (no result: G6PDH counter, Diaph act CS, Diaphorase inh, DTT redox prof, L major viab)
